# Source: PubChem
# A3G deaminase: APOBEC3G (human) deaminase inhibition; 330,000 compounds, 0.28% hits; Q9HC16; recombinant A3G, ssDNA deamination FAM/TAMRA fluorescence; inhibition, % at 20 µM;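 active = inhibition of at least 40% at 20 µM, with no more than 30% in the related APOBEC3A deaminase screen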;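 note: plate controls were DMSO wells with A3G for no effect and wells lacking A3G enzyme for full effect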
# AHR activator: activates the human aryl hydrocarbon receptor. activation, % at 5 µM. AHR-responsive luciferase reporter cells, luminescence. AID 2796. 320,000 compounds, 2.5% hits; in the data active = activation above about 47%;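 note: 0% = vehicle wells and 100% = reference agonist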
# Target sequence (P35869 whole entry, looked up): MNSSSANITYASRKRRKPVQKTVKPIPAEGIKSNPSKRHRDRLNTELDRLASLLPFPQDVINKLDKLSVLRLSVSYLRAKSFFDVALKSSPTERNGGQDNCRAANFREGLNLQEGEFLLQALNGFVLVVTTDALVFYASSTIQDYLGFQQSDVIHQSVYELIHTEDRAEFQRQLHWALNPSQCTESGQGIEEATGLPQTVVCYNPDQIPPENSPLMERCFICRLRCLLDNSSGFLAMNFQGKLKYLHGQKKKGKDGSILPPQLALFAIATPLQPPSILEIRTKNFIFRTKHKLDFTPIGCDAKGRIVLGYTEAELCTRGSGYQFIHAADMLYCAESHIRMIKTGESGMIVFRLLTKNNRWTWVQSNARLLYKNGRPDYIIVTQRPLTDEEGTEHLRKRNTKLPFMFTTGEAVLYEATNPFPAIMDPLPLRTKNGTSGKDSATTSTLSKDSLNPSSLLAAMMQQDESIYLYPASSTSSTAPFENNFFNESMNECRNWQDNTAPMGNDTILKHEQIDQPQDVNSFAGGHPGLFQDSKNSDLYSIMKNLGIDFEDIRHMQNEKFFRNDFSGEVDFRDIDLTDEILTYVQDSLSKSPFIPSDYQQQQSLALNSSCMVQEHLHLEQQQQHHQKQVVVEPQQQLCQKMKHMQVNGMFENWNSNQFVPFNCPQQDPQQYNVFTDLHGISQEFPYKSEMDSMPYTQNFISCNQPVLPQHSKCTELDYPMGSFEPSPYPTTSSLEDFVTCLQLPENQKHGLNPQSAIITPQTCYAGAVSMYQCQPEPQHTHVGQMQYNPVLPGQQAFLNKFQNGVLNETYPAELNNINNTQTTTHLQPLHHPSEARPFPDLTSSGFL
# A3A deaminase: blocks human APOBEC3A ssDNA deamination; inhibition, % at 20 µM; recombinant A3A, FAM/TAMRA ssDNA deamination fluorescence; AID 493011; 330,000 compounds, 0.41% hits; P31941;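 active = at least 40% inhibition at 20 µM here, with at most 30% in a related deaminase screen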;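 note: plate controls were A3A with DMSO for no effect and wells lacking A3A enzyme for full effect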
# PolyA inh: inhibitors of polyadenylation in S. cerevisiae; S. cerevisiae SKY197-pL101 polyadenylation reporter, beta-gal luminescence; efflux-impaired pdr1/pdr3 knockout yeast; score 100 = 6 SD above DMSO; activity score, % at 12 µM; 300,000 compounds, 0.02% hits; AID 1875;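 active = lowest replicate activity score at least 50, where 100 means six control SD above control mean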;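 note: yeast exposed to compound for 9 h at 30 °C; higher score means more reporter readthrough which indicates perturbed polyadenylation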
# UCH37 inh: inhibitors of human deubiquitinating enzyme UCH37 | purified proteasome/UCH37, Ub-AMC cleavage fluorescence | inhibition, % (concentration not given with the values) | 330,000 compounds, 0.33% hits;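 active = mean inhibition over replicate wells above about 20%, limit read from the data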;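 note: 0% = compound-free wells with enzyme and 100% = wells lacking proteasome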
#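 Material: human UCH37 enzyme supplied as purified proteasome complex / Amount: 0.15 nM proteasome as dispensed / Buffer or medium: pH 7.4 Tris-HCl (50 mM) with ovalbumin, ATP-MgCl2, DTT / Times: preincubation 30 min, reaction 25 min, room temperature / Technique: AMC fluorescence from Ub-AMC cleavage, excitation 355 nm, emission 460 nm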
# Arrestin-AP2 inh: human beta-arrestin and AP2 interaction inhibition; FITC-arrestin peptide / GST-AP2 beads, flow cytometry; AP2 beta2 appendage carries R879A mutation; inhibition, % at 10 µM; 340,000 compounds, 0.31% hits; AID 504490;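 active = inhibition above a set limit, near 3 SD of compounds lacking own fluorescence, cut at about 54% in these data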;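 note: plate controls were DMSO wells for no effect and 5 µM unlabelled arrestin peptide for full effect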
#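 Measured by: flow cytometry, FL1 (488/535 nm); Material: AP2 appendage R879A on GSH beads; Evaluation: percent response; Timing: pre-incubation 12 min, peptide binding 1 h, room temperature; Also added: 50 nM FITC-arrestin peptide; Medium: PBS with 0.05% Tween 20 and 0.1% BSA.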
# APOBEC3G confirm: APOBEC3G (human) deaminase inhibition, confirmed; shares compounds with A3G deaminase; recombinant A3G ssDNA deaminase, UDG/FAM-TAMRA fluorescence; inhibition, % at 20 µM; 890 compounds, 72% hits; AID 493152;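 active = inhibition reaching a set limit in any replicate at 20 µM, the limit being 80% of the first screen's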
# UDG ctr A3G: inhibits E. coli UDG, flagging false APOBEC3G inhibitors; 710 tested, under 10 active; UDG counterscreen, FAM/TAMRA oligo fluorescence; AID 504715; shares compounds with A3G deaminase; inhibition, % at 20 µM;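 active = compounds giving 40% or more inhibition at 20 µM in any one of the three replicates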;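 note: plate controls were DMSO wells with UDG and oligo for no effect and DMSO wells lacking both for full effect; inhibitors lower the FAM signal released by uracil excision and alkaline cleavage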
# An asterisk follows results filed as active; i = inactive; . = no result shown. Compounds with a hit are over-represented: about 3.4% of the library has one in this group of screens.
SMILES,A3G deaminase,AHR activator,A3A deaminase,PolyA inh,UCH37 inh,Arrestin-AP2 inh,APOBEC3G confirm,UDG ctr A3G
COc1ccc(N2C(=O)CS(=O)C(c3ccccc3)C2=O)cc1 (stereo unspecified),54*,3,-4,-6,0,0,90*,-4
Cc1cc(-c2n[nH]c(=S)n2CC(C)C)cs1,49*,0,1,-10,0,52,66*,-5
O=c1[nH]c2ccccc2nc1/C=C/c1ccc(O)cc1,-8,.,-1,-17,-14,-12,.,.
C=CCn1c(-c2sccc2C)n[nH]c1=S,44*,-2,5,9,2,6,7,.
CCOC(=O)c1c(NC(=O)CCC(=O)O)sc2c1CCCCC2,40*,-2,1,-14,6,3,23,.
COc1ccc(NS(=O)(=O)c2ccc(C(=O)NCC3(N4CCOCC4)CCCCC3)cc2)cc1,-4,-2,2,.,2,-8,.,.
c1ccc(-c2nn3c(Cn4cnc5ccccc54)nnc3s2)cc1,49*,1,11,1,6,3,43*,3
O=C(CSc1cn[nH]n1)Nc1cccc(C(=O)O)c1,62*,-2,-1,-3,7,15,87*,-7
COc1ccc(OC)c(N=c2ssnc2Cl)c1,74*,11,1,-15,4,22,69*,-4
Cc1[nH]c(=O)[nH]c(=O)c1C=NNC(=O)[C@H](C)N,.,.,.,.,0,.,.,.
COCC(=O)/C=C1\Sc2ccccc2N1C,-8,-2,-3,-14,19,-4,.,.
Cc1cc(OCC(=O)NCCN2CCOCC2)cc(C)c1Cl,79*,5,-5,6,2,5,-12,-1
O=C(O)c1ccc(-n2c(-c3ccc(Br)cc3)n[nH]c2=S)cc1,44*,3,-6,19,5,2,65*,-2
C=CCSC(N)=NN=Cc1c(O)ccc2ccccc12,.,.,.,.,-3,.,.,.
COc1cc(C=NNC(=O)c2cc(C34CC5CC(CC(C5)C3)C4)[nH]n2)ccc1O,.,.,.,.,5,.,.,.
CCCC(C)c1nnc(NC(=O)CCS(=O)(=O)c2ccccc2)s1 (stereo unspecified),66*,12,13,6,5,-2,56*,-4
CCCN1C(=O)C(=NOCC(=O)Nc2ccc(C(C)C)cc2)c2ccccc21,.,.,.,.,7,.,.,.
CCOc1ccc2nc(NC(=S)N(C)C)sc2c1,47*,-4,-2,-21,5,-18,55*,-1
CCn1c(-c2ccc(C)cc2)n[nH]c1=S,51*,3,2,0,1,31,29,.
COc1ccc(-c2cc(C(F)F)n3ncc(C(=O)Nc4c(C)n(C)n(-c5ccccc5)c4=O)c3n2)cc1,-4,-1,-1,-14,4,32,.,.
COc1cc(C(=O)O[C@H]2CC(C)=CCC[C@]3(C)O[C@@H]3C(O)C2C(C)C)cc(OC)c1OC (stereo partly specified),.,.,.,.,1,.,.,.
CCN(CC(=O)Nc1ccccc1C(F)(F)F)C(=O)c1oc2c(Cl)cccc2c1C,-11,6,5,11,.,-16,.,.
CC(=NNC(=O)CCC(=O)NCc1ccccc1)c1ccc([N+](=O)[O-])cc1,.,.,.,.,4,.,.,.
COc1cc(-c2nc3ccc(N4CCN(C)CC4)cc3[nH]2)cc(OC)c1OC,-5,12,0,2,i,46,.,.
CC(O)CC(C(=O)NNc1ccccc1)C(=O)NNc1ccccc1 (stereo unspecified),44*,0,-2,-6,3,3,1,-3
SMILES,A3G deaminase,AHR activator,A3A deaminase,PolyA inh,UCH37 inh,Arrestin-AP2 inh,APOBEC3G confirm,UDG ctr A3G
O=C(Nc1ccc(N2CCOCC2)c(S(=O)(=O)Nc2ccc(Cl)cc2)c1)c1cnccn1,46*,9,0,-2,2,26,60*,-3
COC(=O)c1cc(OC)c(OC)cc1NCC(=O)Nc1ccc(C)cc1,-6,23,-1,-6,-29,-4,.,.
CCOC(=O)c1ccc(-c2c(C)cc3oc(=O)cc(-c4ccccc4)c3c2C)cc1,84*,.,4,.,1,-21,2,.
N#CC(c1nc2ccccc2nc1N1CCCC1)S(=O)(=O)c1cccs1 (stereo unspecified),51*,6,-2,-2,-10,3,5,0
CCOCCCn1c(=NC(=O)c2cccnc2)c(C(=O)OCC)cc2c(=O)n3ccccc3nc21,65*,-2,10,18,-202,-2,58*,0
Cc1nnc(NN=Cc2ccc(-c3ccccc3F)o2)n1N,.,.,.,.,4,.,.,.
Cc1ccc(N/N=C2\CCS(=O)(=O)c3sccc32)cc1,45*,16,-6,-4,.,30,-6,-4
Clc1ncccc1-c1nnn(-c2ccccc2)n1,-7,30,-2,-5,-4,8,.,.
COc1cc(SSc2cc(OC)cc([N+](=O)[O-])c2N)c(N)c([N+](=O)[O-])c1,42*,7,-2,-14,14,34,79*,10
CCCCCCn1ccc(=N)cc1,-4,-9,-1,-11,7,27,.,.
CC(=NNC(=O)c1cnccn1)c1cccs1,.,.,.,.,9,.,.,.
O=C(Cn1cncn1)NN=Cc1cccc2ccccc12,.,.,.,.,4,.,.,.
Cn1c(C(=O)N[C@@H](Cc2ccccc2)C(=O)O)cc2cc(F)ccc21,43*,38,-1,-4,-3,-5,-2,2
O=C(NC(=Nc1nc2ccccc2o1)NC(=O)c1ccccc1)c1ccccc1,-7,30,-5,-11,-51,7,.,.
c1cncc(C2Nc3ccccc3-c3nc4ccccc4n32)c1 (stereo unspecified),3,43,5,-11,-240,1,.,.
CCN1C(=O)/C(=C/C=C2/Sc3ccc4ccccc4c3N2CCO)SC1=S,3,10,3,8,7,4,.,.
Cc1ccc(C2=NCCn3c2c2ccc([N+](=O)[O-])cc2[n+]3[O-])cc1,-3,19,0,9,2,33,.,.
N#Cc1ccc(C=NNC(=S)Nc2ccc(S(=O)(=O)N3CCOCC3)cc2)cc1,.,.,.,.,9,.,.,.
O=C(Nc1c(-c2ccccc2)nc2ccccn12)c1ccccc1,5,3,1,-15,1,7,.,.
CCc1cccc(C)c1NC(=S)NCc1ccc2c(c1)cc(C)n2C,40*,9,-3,-12,6,1,-1,2
C=CCn1c(-c2cccc([N+](=O)[O-])c2)n[nH]c1=S,43*,0,-2,-9,5,-3,68*,5
O=C(NN=Cc1ccccc1Br)c1cccc(S(=O)(=O)N2CCOCC2)c1,.,.,.,.,8,.,.,.
CCOCCCn1c(=O)c2ccccc2n2c(=S)[nH]nc12,42*,3,-2,-12,5,22,62*,1
Cc1ccc(NC2Sc3ccccc3NC2=O)cc1 (stereo unspecified),51*,9,-4,15,2,-28,21,-1
